How the values were obtained:
[1] = Antitumor activity against mouse Gardner lymphosarcoma allografted in C3H mouse assessed as tumor growth inhibition at 0.10 mg/kg, ip administered daily for 8 to 10 days; type: functional; details: route intraperitoneal, read-out: TGI
How it was run: (§1)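 Gardner lymphosarcoma in C3H mice; sulfate salts unless noted, given ip daily for 8–10 days, treatment starting 8 days after tumor implantation. Tumor growth inhibition scored as –, 0–25%; +, 26–50%; ++, 51–75%; +++, 76–100%; T, lethal to ≥5 of 10 animals per group. Average of one or more tests.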

P388/VCR [2] = assay: Antitumor activity against mouse P388/VCR cells allografted in B6D2F1 mouse assessed as increase in host lifespan at 0.60 mg/kg, ip administered on days 1, 5 and 9; type: functional; details: dose 0.6 mg/kg; route intraperitoneal
How it was run: (§2)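 P388/VCR leukemia in groups of 10 B6D2F1 mice, run at Lilly using the cell strain received from NCI. Sulfate salts given ip on days 1, 5 and 9. Read-out is percent increase in lifespan.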

B16 [3] = assay: Antitumor activity against mouse B16 cells allografted in C57BL/6 mouse assessed as prolongation of host survival at 0.90 mg/kg, ip administered on days 1,5 and 9; type: functional; details: route intraperitoneal
How it was run: (§3)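 B16 melanoma cells (10⁶ inoculum) implanted ip in C57BL/6 mice; groups of 10. Sulfate salts unless noted, given ip on days 1, 5 and 9. Single test. Survival prolongation is expressed as percent versus controls, with survivors counted on day 60. Toxic means deaths of ≥5 of 10 animals before the first control death.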

P388/VCR [4] = assay: Antitumor activity against mouse P388/VCR cells allografted in B6D2F1 mouse assessed as increase in host lifespan at 1.20 mg/kg, ip administered on days 1, 5 and 9; type: functional; details: dose 1.2 mg/kg; route intraperitoneal; how it was run: as §2
Mus musculus [5] = assay: Toxicity in C3H mouse allografted with mouse Gardner lymphosarcoma assessed as lethality at 0.40 mg/kg, ip administered daily for 8 to 10 days; type: organism-based; design: dose 0.4 mg/kg, route intraperitoneal; details: in vivo, 0.4 mg/kg
How it was run: (§4)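 Tumor-bearing mice given sulfate salts ip daily for 8–10 days; values are the average of one or more tests. Toxic means lethal to ≥5 of 10 animals per group.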

B16 [6] = assay: Antitumor activity against mouse B16 cells allografted in C57BL/6 mouse assessed as prolongation of host survival at 0.60 mg/kg, ip administered on days 1,5 and 9; type: functional; details: route intraperitoneal; how it was run: as §3
Mus musculus [7] = assay: Toxicity in C57BL/6 mouse allografted with mouse B16 cells assessed as animal death at 1.20 mg/kg, ip administered on days 1,5 and 9; type: organism-based; design: dose 1.2 mg/kg, route intraperitoneal; details: in vivo, 1.2 mg/kg; how it was run: as §3
CHO [8] = assay: Mitotic arrest in CHO cells assessed as increase in cell accumulation at 0.02 ug/ml; type: functional, Cricetulus griseus
How it was run: (§5)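 Chinese hamster ovary cells in tissue culture, scored for mitotic arrest as increase in cells in mitotic arrest over control: +++, 40–50%; ++, 15–40%; +, 10–15%; ±, 7–10%; –, 3–7%. Cytotoxicity noted separately.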

[9] = Antitumor activity against mouse Gardner lymphosarcoma allografted in C3H mouse assessed as tumor growth inhibition at 0.20 mg/kg, ip administered daily for 8 to 10 days; type: functional; details: route intraperitoneal, read-out: TGI; how it was run: as §1
CHO [10] = assay: Mitotic arrest in CHO cells assessed as increase in cell accumulation at 0.2 ug/ml; type: functional, Cricetulus griseus; how it was run: as §5
P388/VCR [11] = assay: Antitumor activity against mouse P388/VCR cells allografted in B6D2F1 mouse assessed as increase in host lifespan at 0.90 mg/kg, ip administered on days 1, 5 and 9; type: functional; details: dose 0.9 mg/kg; route intraperitoneal; how it was run: as §2
CHO [12] = assay: Mitotic arrest in CHO cells assessed as increase in cell accumulation at 0.002 ug/ml; type: functional, Cricetulus griseus; how it was run: as §5
Mus musculus [13] = assay: Toxicity in AKR mouse allografted with mouse Ridgway osteogenic sarcoma assessed as lethality at 0.20 mg/kg, ip administered daily for 8 to 10 days compound treatment commenced 8 days after tumor implantation; type: organism-based; design: dose 0.2 mg/kg, route intraperitoneal; details: in vivo, 0.2 mg/kg; how it was run: as §4
Mus musculus [14] = assay: Toxicity in AKR mouse allografted with mouse Ridgway osteogenic sarcoma assessed as lethality at 0.40 mg/kg, ip administered daily for 8 to 10 days compound treatment commenced 8 days after tumor implantation; type: organism-based; design: dose 0.4 mg/kg, route intraperitoneal; details: in vivo, 0.4 mg/kg; how it was run: as §4
[15] = Antitumor activity against mouse Ridgway osteogenic sarcoma allografted in AKR mouse assessed as tumor growth inhibition at 0.10 mg/kg, ip administered daily for 8 to 10 days compound treatment commenced 8 days after tumor implantation; type: functional; details: route intraperitoneal, read-out: TGI
[16] = Antitumor activity against mouse Gardner lymphosarcoma allografted in C3H mouse assessed as tumor growth inhibition at 0.25 mg/kg, ip administered daily for 8 to 10 days; type: functional; details: route intraperitoneal, read-out: TGI; how it was run: as §1
[17] = Antitumor activity against mouse Gardner lymphosarcoma allografted in C3H mouse assessed as tumor growth inhibition at 0.5 mg/kg, ip administered daily for 8 to 10 days; type: functional; details: route intraperitoneal, read-out: TGI; how it was run: as §1
[18] = Antitumor activity against mouse Gardner lymphosarcoma allografted in C3H mouse assessed as tumor growth inhibition at 0.125 mg/kg, ip administered daily for 8 to 10 days; type: functional; details: route intraperitoneal, read-out: TGI; how it was run: as §1
[19] = Antitumor activity against mouse Ridgway osteogenic sarcoma allografted in AKR mouse assessed as tumor growth inhibition at 0.20 mg/kg, ip administered daily for 8 to 10 days compound treatment commenced 8 days after tumor implantation; type: functional; details: route intraperitoneal, read-out: TGI
[20] = Antitumor activity against mouse Gardner lymphosarcoma allografted in C3H mouse assessed as tumor growth inhibition at 0.40 mg/kg, ip administered daily for 8 to 10 days; type: functional; details: route intraperitoneal, read-out: TGI; how it was run: as §1
[21] = Dissociation constant, pKa of the compound; type: physicochemical
How it was run: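 Electrometric titration in 66% aqueous DMF.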

[22] = Antitumor activity against mouse Ridgway osteogenic sarcoma allografted in AKR mouse assessed as tumor growth inhibition at 0.40 mg/kg, ip administered daily for 8 to 10 days compound treatment commenced 8 days after tumor implantation; type: functional; details: route intraperitoneal, read-out: TGI
[23] = Antitumor activity against mouse Ridgway osteogenic sarcoma allografted in AKR mouse assessed as tumor growth inhibition at 0.30 mg/kg, ip administered daily for 8 to 10 days compound treatment commenced 8 days after tumor implantation; type: functional; details: route intraperitoneal, read-out: TGI
Mus musculus [24] = assay: Toxicity in C3H mouse allografted with mouse Gardner lymphosarcoma assessed as lethality at 0.30 mg/kg, ip administered daily for 8 to 10 days; type: organism-based; design: dose 0.3 mg/kg, route intraperitoneal; details: in vivo, 0.3 mg/kg; how it was run: as §4
[25] = Antitumor activity against mouse Gardner lymphosarcoma allografted in C3H mouse assessed as tumor growth inhibition at 0.05 mg/kg, ip administered daily for 8 to 10 days; type: functional; details: route intraperitoneal, read-out: TGI; how it was run: as §1
Mus musculus [26] = assay: Toxicity in C3H mouse allografted with mouse Gardner lymphosarcoma assessed as lethality at 0.20 mg/kg, ip administered daily for 8 to 10 days; type: organism-based; design: dose 0.2 mg/kg, route intraperitoneal; details: in vivo, 0.2 mg/kg; how it was run: as §4

With `CC[C@]1(O)C[C@H]2CN(CCc3c([nH]c4ccccc34)[C@@](C(=O)OC)(c3cc4c(cc3OC)N(C)[C@H]3[C@@](O)(C(=O)NCCSC)[C@H](O)[C@]5(CC)C=CCN6CC[C@]43[C@@H]65)C2)C1.O=S(=O)(O)O` as the compound, how does the inhibition in vivo at 0.1 mg/kg [1] read?
The inhibition in vivo at 0.1 mg/kg was 0%.

And the Activity (P388/VCR [2])?
Its Activity is 20%.

What about the survival at 0.9 mg/kg (B16 [3]) of the same compound?
The survival at 0.9 mg/kg was 58%.

What about the Activity (P388/VCR [4]) of the same compound?
The Activity was 6%.

What about the Activity (Mus musculus [5]) of the same compound?
The Activity was “Toxic”.

And the survival at 0.6 mg/kg (B16 [6])?
The survival at 0.6 mg/kg was 163%.

What about the Activity (Mus musculus [7]) of the same compound?
The Activity was “Toxic”.

What about the Activity (CHO [8]) of the same compound?
Its Activity is 15%.

What about the inhibition in vivo at 0.2 mg/kg [9] of the same compound?
The inhibition in vivo at 0.2 mg/kg was 0%.

And the Activity (CHO [10])?
Its Activity is 15%.

And the Activity (P388/VCR [11])?
Its Activity is 42%.

What about the Activity (CHO [12]) of the same compound?
Its Activity is 3%.

What does the source list for `CCNC(=O)[C@@]1(O)[C@H](O)[C@]2(CC)C=CCN3CC[C@@]4(c5cc([C@@]6(C(=O)OC)C[C@@H]7CN(CCc8c6[nH]c6ccccc86)C[C@](O)(CC)C7)c(OC)cc5N(C)[C@@H]14)[C@@H]32.O=S(=O)(O)O`?
inhibition in vivo at 0.1 mg/kg [1]: 0%; Activity (Mus musculus [5]): Toxic; Activity (Mus musculus [13]): Toxic; Activity (Mus musculus [14]): Toxic; inhibition in vivo at 0.2 mg/kg [9]: 76%; inhibition in vivo at 0.1 mg/kg [15]: 0%

Which results are given for `CC[C@]1(O)C[C@H]2CN(CCc3c([nH]c4ccccc34)[C@@](C(=O)OC)(c3cc4c(cc3OC)N(C)[C@H]3[C@@](O)(C(=O)NCCNC(C)=O)[C@H](OC(C)=O)[C@]5(CC)C=CCN6CC[C@]43[C@@H]65)C2)C1`?
inhibition in vivo at 0.25 mg/kg [16]: 51%; inhibition in vivo at 0.5 mg/kg [17]: 76%; inhibition in vivo at 0.125 mg/kg [18]: 0%

For `CC[C@]1(O)C[C@H]2CN(CCc3c([nH]c4ccccc34)[C@@](C(=O)OC)(c3cc4c(cc3OC)N(C)[C@H]3[C@@](O)(C(=O)NCCCSC)[C@H](O)[C@]5(CC)C=CCN6CC[C@]43[C@@H]65)C2)C1.O=S(=O)(O)O`, which inhibition in vivo at 0.1 mg/kg [1] is on record?
The inhibition in vivo at 0.1 mg/kg was 0%.

And the survival at 0.9 mg/kg (B16 [3])?
The survival at 0.9 mg/kg was 141%.

What about the Activity (Mus musculus [5]) of the same compound?
Its Activity is “Toxic”.

And the survival at 0.6 mg/kg (B16 [6])?
The survival at 0.6 mg/kg was 101%.

And the Activity (Mus musculus [7])?
Its Activity is “Toxic”.

What about the inhibition in vivo at 0.2 mg/kg [9] of the same compound?
Its inhibition in vivo at 0.2 mg/kg is 0%.

With `CC[C@]1(O)C[C@H]2CN(CCc3c([nH]c4ccccc34)[C@@](C(=O)OC)(c3cc4c(cc3OC)N(C)[C@H]3[C@@](O)(C(=O)NCCN(C)C)[C@H](O)[C@]5(CC)C=CCN6CC[C@]43[C@@H]65)C2)C1` as the compound, how does the inhibition in vivo at 0.2 mg/kg [19] read?
The inhibition in vivo at 0.2 mg/kg was 0%.

What about the inhibition in vivo at 0.4 mg/kg [20] of the same compound?
The inhibition in vivo at 0.4 mg/kg was 0%.

What about the pKa [21] of the same compound?
The pKa was 8.5.

What about the inhibition in vivo at 0.4 mg/kg [22] of the same compound?
Its inhibition in vivo at 0.4 mg/kg is 51%.

What about the inhibition in vivo at 0.2 mg/kg [9] of the same compound?
Its inhibition in vivo at 0.2 mg/kg is 0%.

For `CC[C@]1(O)C[C@H]2CN(CCc3c([nH]c4ccccc34)[C@@](C(=O)OC)(c3cc4c(cc3OC)N(C)[C@H]3[C@@](O)(C(=O)NCC#N)[C@H](O)[C@]5(CC)C=CCN6CC[C@]43[C@@H]65)C2)C1.O=S(=O)(O)O`, which inhibition in vivo at 0.1 mg/kg [1] is on record?
Its inhibition in vivo at 0.1 mg/kg is 0%.

What about the inhibition in vivo at 0.3 mg/kg [23] of the same compound?
The inhibition in vivo at 0.3 mg/kg was 26%.

What about the Activity (Mus musculus [24]) of the same compound?
Its Activity is “Toxic”.

What about the inhibition in vivo at 0.2 mg/kg [9] of the same compound?
Its inhibition in vivo at 0.2 mg/kg is 76%.

What about the inhibition in vivo at 0.1 mg/kg [15] of the same compound?
The inhibition in vivo at 0.1 mg/kg was 0%.

Which inhibition in vivo at 0.1 mg/kg [1] does the source give for `C=CC(=O)OCCNC(=O)[C@@]1(O)[C@H](O)[C@]2(CC)C=CCN3CC[C@@]4(c5cc([C@@]6(C(=O)OC)C[C@@H]7CN(CCc8c6[nH]c6ccccc86)C[C@](O)(CC)C7)c(OC)cc5N(C)[C@@H]14)[C@@H]32` here?
Its inhibition in vivo at 0.1 mg/kg is 76%.

What about the Activity (Mus musculus [5]) of the same compound?
Its Activity is “Toxic”.

And the inhibition in vivo at 0.05 mg/kg [25]?
Its inhibition in vivo at 0.05 mg/kg is 51%.

And the Activity (Mus musculus [26])?
Its Activity is “Toxic”.

— ChEMBL document CHEMBL3227917, “Structure-activity relationships of dimeric Catharanthus alkaloids. 2. Experimental antitumor activities of N-substituted deacetylvinblastine amide (vindesine) sulfates” (J Med Chem, 1979)
